Data published in paper PMC3967098 (Journal of medicinal chemistry, 2008).
Like-named read-outs stand apart in the source and are kept apart here.

Key:
[1] = test system: FRET-tagged duplex DNA sequence; test: FRET melting assay, duplex DNA; type: binding
[2] = test system: hTel quadruplex (human telomere); test: SPR equilibrium binding, hTel quadruplex; details: strong binding site; 25°C, HEPES 100mM KCl pH 7.3
How it was run: (§1)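 5′-Biotinylated quadruplex oligonucleotides were captured on a streptavidin chip to 350-400 RU, with a blank reference flow cell. Runs used 10mM HEPES, 100mM KCl, 3mM EDTA and P20 surfactant (pH 7.3) at 25°C. Ligand (1nM–10µM) was injected at 50µl/min for 5–10 min to steady state, then buffer for 10 min. The surface was regenerated with 10mM glycine pH 2.0, and KA came from nonlinear least-squares fitting.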

c-kit1 quadruplex = test: SPR equilibrium binding, c-kit1 quadruplex; set-up: species or system human; details: strong binding site; 25°C
How it was run: as §1

c-kit2 quadruplex = test: SPR equilibrium binding, c-kit2 quadruplex; set-up: species or system human; details: strong binding site; 25°C
How it was run: as §1

c-myc quadruplex = test: SPR equilibrium binding, c-myc quadruplex; set-up: species or system human; details: for SPR Ligand KA for a single-site fit, c-myc: strong binding site, 25°C
How it was run: as §1

MCF7 cells [3] = test: Long-term; type: cell-based, human; details: 1 week MCF7
How it was run: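 MCF7 cells (1×10^5 seeded, supplemented DMEM, 37 °C, 5% CO2) were exposed for 1 week to two sub-cytotoxic ligand concentrations, re-dosed twice weekly, alongside a media-only control. Cells were counted by haemocytometer, and population doublings were calculated as n = (log Pn – log P0)/log2, where P0 is the seeding density. Values are reported ± sd.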

[4] = test system: hTel quadruplex (human telomere); details: strong binding site; cited from earlier work
DNA hairpin duplex = details: cited from earlier work
[5] = test system: MCF7 breast adenocarcinoma cell line; details: read-out: SRB IC50, MCF7; cited from earlier work
[6] = test system: A549 non-small cell lung carcinoma cell line; details: read-out: SRB IC50, A549; cited from earlier work
MCF7 cells [7] = test: Assessment of chromosomal end-end fusions; type: cell-based, human; details: 1 week, data not shown

SMILES: O=C(CCCN1CCCC1)Nc1ccc(NC(=O)c2cccc(NC(=O)Nc3cccc(C(=O)Nc4ccc(NC(=O)CCCN5CCCC5)cc4)c3)c2)cc1 [9c, 1,3-bis(3-(4-(4-(pyrrolidin-1-yl)butanamido)phenylcarbamoyl)phenyl)urea]
- FRET ΔTm at a 1μM ligand concentration, Duplex [1]: 0.0 ± 0.6 °C
- SPR Ligand KA for a single-site fit, hTel [2]: 400000 M⁻¹
- SPR Ligand KA for a single-site fit, c-kit1 (c-kit1 quadruplex): 400000 M⁻¹
- SPR Ligand KA for a single-site fit, c-kit2 (c-kit2 quadruplex): 3.1e+06 M⁻¹
- SPR Ligand KA for a single-site fit, c-myc (c-myc quadruplex): 900000 M⁻¹
- PD (population doublings) (MCF7 cells [3]; 3.50 μM): 3.94 ± 0.24
- PD (population doublings) (MCF7 cells [3]; 7.00 μM): 3.35 ± 0.03

SMILES: O=C(CCN1CCCC1)Nc1cccc(NC(=O)c2ccc(NC(=O)Nc3ccc(C(=O)Nc4cccc(NC(=O)CCN5CCCC5)c4)cc3)cc2)c1 [10e, 1,3-bis(4-(3-(3-(pyrrolidin-1-yl)propanamido)phenylcarbamoyl)phenyl)urea]
- PD (population doublings) (MCF7 cells [3]; 1.00 μM): 3.40 ± 0.26
- PD (population doublings) (MCF7 cells [3]; 2.00 μM): 1.81 ± 0.10

SMILES: CN(C)c1ccc(Nc2c3ccc(NC(=O)CCN4CCCC4)cc3nc3cc(NC(=O)CCN4CCCC4)ccc23)cc1 [BRACO-19, 3,6-bis(3-pyrrolidin-1-ylpropionamido)-9-(4-dimethylaminophenylamino) acridine]
- SPR Ligand KA for a single-site fit, hTel [4]: 3.1e+07 M⁻¹
- SPR KA, Duplex (DNA hairpin duplex): 500000 M⁻¹
- IC50 [5]: 2.5 µM
- IC50 [6]: 2.4 µM

SMILES: O=C(CCN1CCCCC1)Nc1ccc(NC(=O)c2cccc(NC(=O)Nc3cccc(C(=O)Nc4ccc(NC(=O)CCN5CCCCC5)cc4)c3)c2)cc1 [9h, 1,3-bis(3-(4-(3-(piperidin-1-yl)propanamido)phenylcarbamoyl)phenyl)urea]
- PD (population doublings) (MCF7 cells [3]; 2.00 μM): 3.66 ± 0.00
- PD (population doublings) (MCF7 cells [3]; 3.50 μM): 3.46 ± 0.34

SMILES: O=C(CCN1CCCC1)Nc1ccc(NC(=O)c2cccc(NC(=O)Nc3cccc(C(=O)Nc4ccc(NC(=O)CCN5CCCC5)cc4)c3)c2)cc1 [9b, 1,3-bis(3-(4-(3-(pyrrolidin-1-yl)propanamido)phenylcarbamoyl)phenyl)urea]
- SPR Ligand KA for a single-site fit, hTel [2]: 1.1e+06 M⁻¹
- SPR Ligand KA for a single-site fit, c-kit1 (c-kit1 quadruplex): 1.4e+06 M⁻¹
- SPR Ligand KA for a single-site fit, c-kit2 (c-kit2 quadruplex): 5e+06 M⁻¹
- SPR Ligand KA for a single-site fit, c-myc (c-myc quadruplex): 2.1e+06 M⁻¹
- PD (population doublings) (MCF7 cells [3]; 1.00 μM): 4.53 ± 0.07
- PD (population doublings) (MCF7 cells [3]; 1.75 μM): 4.50 ± 0.03
- PD (population doublings) (MCF7 cells [3]; 2.25 μM): 2.73 ± 0.20
- chromosomal end-end fusions relative to an untreated control (MCF7 cells [7]): did not show significant changes

SMILES: O=C(CCCN1CCCC1)Nc1cccc(NC(=O)c2cccc(NC(=O)Nc3cccc(C(=O)Nc4cccc(NC(=O)CCCN5CCCC5)c4)c3)c2)c1 [9f, 1,3-bis(3-(3-(4-(pyrrolidin-1-yl)butanamido)phenylcarbamoyl)phenyl)urea]
- FRET ΔTm at a 1μM ligand concentration, Duplex [1]: 0.0 ± 0.3 °C

SMILES: O=C(CN1CCCC1)Nc1ccc(NC(=O)c2cccc(NC(=O)Nc3cccc(C(=O)Nc4ccc(NC(=O)CN5CCCC5)cc4)c3)c2)cc1 [9a, 1,3-bis(3-(4-(2-(pyrrolidin-1-yl)acetamido)phenylcarbamoyl)phenyl)urea]
- FRET ΔTm at a 1μM ligand concentration, Duplex [1]: 0.0 ± 0.6 °C
- SPR Ligand KA for a single-site fit, hTel [2]: 1.4e+06 M⁻¹
- SPR Ligand KA for a single-site fit, c-kit1 (c-kit1 quadruplex): 2.1e+06 M⁻¹
- SPR Ligand KA for a single-site fit, c-kit2 (c-kit2 quadruplex): 5.1e+06 M⁻¹
- selectivity for the c-myc quadruplex (SPR) (c-myc quadruplex; relative to the other quadruplexes): ~3 fold
- SPR Ligand KA for a single-site fit, c-myc (c-myc quadruplex): 1.4e+07 M⁻¹
- PD (population doublings) (MCF7 cells [3]; 5.00 μM): 3.79 ± 0.12
- PD (population doublings) (MCF7 cells [3]; 10.00 μM): 3.00 ± 0.38
